Laboratory results taken from ChEMBL document CHEMBL1155193, “Acyloxymethyl esterification of nodularin-R and microcystin-LA produces inactive protoxins that become reactivated and produce apoptosis inside intact cells” (J Med Chem, 2009).
Active and inactive are the calls of the source. No cut-off for these calls is given here. Starred links: 1 amine or outer side, 2 acyl side, 3 side chain; linkers in the order of their positions; H or OH if unused. Positions of bridges follow the written chain, without caps; N, C: chain ends. Non-standard residues stand in square brackets, D forms with d. Residues, ends and D or L forms follow the SMILES beside them. Adda = CO[C@@H](Cc1ccccc1)[C@@H](C)/C=C(C)/C=C/[C@H](N[*:1])[C@H](C)C(=O)[*:2]; X1 = CC(C)C[C@H](N[*:1])C(=O)C[C@@H](C(=O)O)[C@H](C)C(=O)[*:2]; dAsp(3S-Me) = C[C@H](C(=O)[*:3])[C@@H](N[*:1])C(=O)[*:2]; d(γGlu) = O=C(O)[C@@H](CCC(=O)[*:2])N[*:1]; NMeDha = C=C(NC)C(=O)O

Experiments:
Hepatocyte [1] = assay: Cytotoxicity against Wistar rat hepatocytes harboring transporter Oatp1b2 assessed as appearance of polarized cell blebbing at 80 nM after 90 mins by differential interference contrast microscopy; format: ADME, cell-based; conditions: 1.5 h, 0.08 µM
[2] = Lipophilicity, logD at pI; format: physicochemical; conditions: octanol/water
Procedure, shortened: (§1)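 In silico estimate under a standard ionic condition (0.1 M Cl⁻, 0.1 M Na⁺/K⁺) at pI and at pH 7.4. pKa was estimated in macro mode at 310 K.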

NIH3T3 [3] = assay: Induction of apoptosis in Swiss mouse 3T3 cells assessed as appearance of apoptotic morphology at 100 uM injected directly into intact cells after 3 hrs by Hoechst 33342 staining-based fluorescence microscopy in presence of esterase; format: cell-based; conditions: nih3t3, 3 h
NIH3T3 [4] = assay: Induction of apoptosis in Swiss mouse 3T3 cells up to 120 uM after 3 hrs by Hoechst 33342 staining-based fluorescence microscopy; format: cell-based; conditions: nih3t3, 3 h
Procedure, shortened: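 Swiss 3T3 mouse fibroblasts kept in RPMI with 10% FCS at 37 °C, 5% CO₂. About 7000 cells per well were exposed to various toxin concentrations for 3 h in fresh serum-free medium. The incubation was stopped with buffered formaldehyde containing Hoechst 33342, and apoptosis was scored by fluorescence and DIC microscopy. Mean ± SEM of three experiments.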

[5] = Stability assessed as formation of nodularin-R by HPLC analysis in presence of pig liver esterase; format: ADME; conditions: isolated protein
[6] = Lipophilicity, logD at pH 7.4; format: physicochemical; conditions: buffer; procedure, shortened: as §1
Hepatocyte [7] = assay: Cytotoxicity against Wistar rat hepatocytes harboring transporter Oatp1b2 assessed as appearance of polarized cell blebbing at 60 nM after 90 mins by differential interference contrast microscopy; format: ADME, cell-based; conditions: 1.5 h, 0.06 µM
[8] = biological target: Serine/threonine-protein phosphatase 2A catalytic subunit alpha isoform (Oryctolagus cuniculus) (UniProt P67777); assay: Displacement of [125]MC-YR from rabbit skeletal muscle protein phosphatase 2A after 1 hr; format: tissue-based; conditions: Muscle tissue
Sequence of Serine/threonine-protein phosphatase 2A catalytic subunit alpha isoform (Oryctolagus cuniculus) (P67777 whole entry, canonical isoform): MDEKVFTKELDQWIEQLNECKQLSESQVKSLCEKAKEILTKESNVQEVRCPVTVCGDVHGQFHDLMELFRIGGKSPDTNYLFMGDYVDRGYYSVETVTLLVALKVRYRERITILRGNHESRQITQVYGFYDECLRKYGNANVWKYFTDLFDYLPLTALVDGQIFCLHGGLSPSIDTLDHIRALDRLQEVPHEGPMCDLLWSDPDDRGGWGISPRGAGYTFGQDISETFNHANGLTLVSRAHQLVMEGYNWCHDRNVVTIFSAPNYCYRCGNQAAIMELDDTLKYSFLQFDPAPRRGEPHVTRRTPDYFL

Hepatocyte [9] = assay: Cytotoxicity against Wistar rat hepatocytes harboring transporter Oatp1b2 assessed as appearance of polarized cell blebbing at 4 uM after 90 mins by differential interference contrast microscopy; format: ADME, cell-based; conditions: 1.5 h
Hepatocyte [10] = assay: Cytotoxicity against Wistar rat hepatocytes harboring transporter Oatp1b2 assessed as appearance of polarized cell blebbing at 0.2 uM after 90 mins by differential interference contrast microscopy; format: ADME, cell-based; conditions: 1.5 h

SMILES | Activity (Hepatocyte [1]) | logD [2] | Activity (NIH3T3 [3]) | Activity (NIH3T3 [4]) [%] | Stability [5] | logD ([6]; read-out: logD) | Activity (Hepatocyte [7]) | Activity [8] | logD [6] | Activity (Hepatocyte [9]) | Activity (Hepatocyte [10])
C/C=C1/C(=O)N[C@@H](C(=O)O)[C@H](C)C(=O)N[C@@H](CCCNC(=N)N)C(=O)N[C@@H](/C=C/C(C)=C/[C@H](C)[C@H](Cc2ccccc2)OC)[C@H](C)C(=O)N[C@@H](C(=O)O)CCC(=O)N1C [NODULARIN] | Toxic | -3.1 | Toxic | – | – | – | – | – | – | – | –
C/C=C1/NC(=O)CC[C@H](C(=O)OCOC(=O)CC)NC(=O)[C@@H](C)[C@H](/C=C/C(C)=C/[C@H](C)[C@H](Cc2ccccc2)OC)NC(=O)[C@H](CCCNC(=N)N)NC(=O)[C@@H](C)[C@H](C(=O)OCOC(=O)CC)NC1=O | – | 1.6 | Toxic | < 20 | Unstable | -0.7 | Toxic | – | – | – | –
C/C=C1/NC(=O)CC[C@H](C(=O)OCOC(C)=O)NC(=O)[C@@H](C)[C@H](/C=C/C(C)=C/[C@H](C)[C@H](Cc2ccccc2)OC)NC(=O)[C@H](CCCNC(=N)N)NC(=O)[C@@H](C)[C@H](C(=O)OCOC(C)=O)NC1=O | – | 0.4 | Toxic | < 20 | Unstable | -2 | Toxic | inactive | – | – | –
C=C1C(=O)N[C@H](C)C(=O)N[C@@H](CC(C)C)C(=O)C[C@@H](C(=O)O)[C@H](C)C(=O)N[C@@H](C)C(=O)N[C@@H](/C=C/C(C)=C/[C@H](C)[C@H](Cc2ccccc2)OC)[C@H](C)C(=O)N[C@@H](C(=O)O)CCC(=O)N1C [MICROCYSTIN-LA] ([NMeDha][dA][X1]A[Adda][dE]-OH; lactam N-6) | – | 0.3 | – | – | – | – | – | – | – | – | –
C/C=C1/NC(=O)CC[C@H](C(=O)O)NC(=O)[C@@H](C)[C@H](/C=C/C(C)=C/[C@H](C)[C@H](Cc2ccccc2)OC)NC(=O)[C@H](CCC/N=C2/N=C(c3ccccc3)C(O)N2)NC(=O)[C@@H](C)[C@H](C(=O)O)NC1=O (some centres undefined) | – | -1.4 | Toxic | < 20 | – | – | – | – | -4.8 | Toxic | –
C=C1C(=O)N[C@H](C)C(=O)N[C@@H](CC(C)C)C(=O)N[C@@H](C(=O)O)[C@H](C)C(=O)N[C@@H](CCCNC(=N)N)C(=O)N[C@@H](/C=C/C(C)=C/[C@H](C)[C@H](Cc2ccccc2)OC)[C@H](C)C(=O)N[C@@H](C(=O)O)CCC(=O)N1C [MICROCYSTIN-LR] (R[Adda][d(γGlu)][NMeDha][dA]L[dAsp(3S-Me)]-OH; lactam N-7) | – | – | Toxic | – | – | – | – | – | – | – | Toxic
